Experimental data: ChEMBL document CHEMBL1156597, “Structure-activity relationship of kahalalide F synthetic analogues” (J Med Chem, 2008)

What was measured:
[1] = Cytotoxicity against human IGROV cells after 48 hrs by SRB assay; assay type: functional; details: for CC50: read-out: LC50 (the source's name)
Summary of the method: (§1)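 Cells grown in RPMI 1640 with 10% FBS and penicillin/streptomycin at 37 °C and 5% CO₂, trypsinized, then seeded at 5 × 10³/well. After 18 h drug-free attachment, samples in DMSO/EtOH/PBS (0.5:0.5:99) were added for 48 h continuous exposure. Cells were fixed with cold TCA (1 h, 4 °C) and stained with SRB (10 min). Tris-solubilized stain read at 490 nm. Triplicate wells, mean ± SD; GI₅₀ derived.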

[2] = system: LoVo; assay: Cytotoxicity against human doxorubicin resistant LoVo cells after 48 hrs by SRB assay; assay type: functional; details: for CC50: read-out: LC50 (the source's name); summary of the method: as §1
[3] = system: HeLa; assay: Cytotoxicity against human HeLa cells after 48 hrs by SRB assay; assay type: functional; details: for CC50: read-out: LC50 (the source's name); summary of the method: as §1
[4] = system: SK-MEL-28; assay: Cytotoxicity against human SK-MEL-28 cells after 48 hrs by SRB assay; assay type: functional, cell-based; details: Homo sapiens, SK-MEL-28, 48 h; for GI50: read-out: GI50; for CC50: read-out: LC50 (the source's name); summary of the method: as §1
[5] = system: PANC-1; assay: Cytotoxicity against human PANC1 cells after 48 hrs by SRB assay; assay type: functional; details: PANC-1, 48 h; for CC50: read-out: LC50 (the source's name); summary of the method: as §1
[6] = Cytotoxicity against human IGROV-ET cells after 48 hrs by SRB assay; assay type: functional; details: for CC50: read-out: LC50 (the source's name); summary of the method: as §1
[7] = system: K562; assay: Cytotoxicity against human K562 cells after 48 hrs by SRB assay; assay type: functional; details: K562, 48 h; for CC50: read-out: LC50 (the source's name); summary of the method: as §1
[8] = Cytotoxicity against human HeLa-APL cells after 48 hrs by SRB assay; assay type: functional; summary of the method: as §1
[9] = system: LoVo; assay: Cytotoxicity against human LoVo cells after 48 hrs by SRB assay; assay type: functional; details: for CC50: read-out: LC50 (the source's name)
[10] = system: SK-BR-3; assay: Cytotoxicity against human SKBR3 cells after 48 hrs by SRB assay; assay type: functional; details: SK-BR-3, 48 h; for CC50: read-out: LC50 (the source's name); summary of the method: as §1
[11] = system: DU-145; assay: Cytotoxicity against human DU145 cells after 48 hrs by SRB assay; assay type: functional, cell-based; details: Homo sapiens, DU-145, 48 h; for CC50: read-out: LC50 (the source's name); summary of the method: as §1
[12] = system: A549; assay: Cytotoxicity against human A549 cells after 48 hrs by SRB assay; assay type: functional, cell-based; details: Homo sapiens, A549, 48 h; for GI50: read-out: GI50; summary of the method: as §1
[13] = system: HT-29; assay: Cytotoxicity against human HT29 cells after 48 hrs by SRB assay; assay type: functional, cell-based; details: Homo sapiens, HT-29, 48 h; for CC50: read-out: LC50 (the source's name); summary of the method: as §1

| SMILES | CC50 [1] [µM] | CC50 [2] [µM] | CC50 [3] [µM] | CC50 [4] [µM] | GI50 [5] [µM] | TGI [5] [µM] | CC50 [5] [µM] | GI50 ([6]; read-out: GI50) [µM] | CC50 [6] [µM] | GI50 [7] [µM] | TGI [7] [µM] | CC50 [7] [µM] | LC50 (concentration giving 50% net cell kill) [8] [µM] | GI50 [9] [µM] | TGI [9] [µM] | CC50 [9] [µM] | CC50 [11] [µM] | LC50 [12] [µM] | GI50 [13] [µM] | CC50 [13] [µM] | also measured |
| --- | --- | --- | --- | --- | --- | --- | --- | --- | --- | --- | --- | --- | --- | --- | --- | --- | --- | --- | --- | --- | --- |
| C/C=C1\NC(=O)[C@H](Cc2ccccc2)NC(=O)[C@@H](C(C)C)NC(=O)[C@@H]([C@H](C)CC)NC(=O)[C@H](NC(=O)[C@H](NC(=O)[C@H](CCCN)NC(=O)[C@H]2CCCN2C(=O)[C@H](NC(=O)[C@@H](NC(=O)[C@H](CCC(N)=O)NC(=O)[C@H](NC(=O)CCCC(C)C)C(C)C)C(C)C)C(C)C)[C@H](C)CC)[C@H](C)OC(=O)[C@H](C(C)C)NC1=O | 0.456 | 0.348 | 0.946 | 1.17 | 1.74 | 1.74 | 1.74 | 0.477 | 0.561 | 1.9 | 1.9 | 1.9 | 0.955 | 0.258 | 0.325 | 0.357 | 0.913 | 1.14 | 0.448 | 0.436 | GI50 [1]: 0.406 µM; GI50 ([1]; read-out: GI50): 0.357 µM; TGI [4]: 1.17 µM; GI50 [4]: 1.17 µM; GI50 [6]: 0.575 µM; TGI [10]: 0.173 µM; GI50 ([10]; read-out: GI50): 0.151 µM; CC50 [10]: 0.3 µM; GI50 [11]: 0.913 µM; GI50 ([11]; read-out: GI50): 0.913 µM; TGI [12]: 1.14 µM; GI50 [12]: 1.14 µM; TGI [13]: 0.455 µM |
| C/C=C1\NC(=O)[C@H](Cc2ccccc2)NC(=O)[C@@H](C(C)C)NC(=O)[C@@H]([C@H](C)CC)NC(=O)[C@H](NC(=O)[C@H](NC(=O)[C@H](CCCN)NC(=O)[C@H]2CCCN2C(=O)[C@H](NC(=O)[C@@H](NC(=O)[C@@H](NC(=O)CNC(=O)CCCC(C)C)[C@@H](C)O)C(C)C)C(C)C)[C@H](C)CC)[C@H](C)OC(=O)[C@H](C(C)C)NC1=O | 1.43 | 5.2 | 1.65 | 2.04 | 0.499 | 1.25 | 2.11 |  | 1.2 | 3.85 | 11.4 | 4.39 | 1.89 | 8.76 | 8.9 | 5.18 | 1.75 | 1.89 | 10.9 | 5.41 | GI50 [2]: 11.1 µM; TGI [2]: 9.1 µM; GI50 [3]: 0.672 µM; TGI [3]: 1.32 µM; TGI [13]: 9.54 µM |
| C/C=C1\NC(=O)[C@H](Cc2ccccc2)NC(=O)[C@H](C(C)C)NC(=O)[C@@H]([C@H](C)CC)NC(=O)[C@H](NC(=O)[C@H](NC(=O)[C@H](CCCN)NC(=O)[C@H]2CCCN2C(=O)[C@H](NC(=O)[C@@H](NC(=O)[C@@H](NC(=O)[C@H](NC(=O)CCCC(C)C)C(C)C)[C@@H](C)O)C(C)C)C(C)C)[C@H](C)CC)[C@H](C)OC(=O)[C@H](C(C)C)NC1=O | 1.39 | 5.06 | 1.61 | 1.99 | 1.68 | 4.98 | 2.83 | 1.22 | 1.17 |  |  | 4.27 | 1.84 | 5.49 | 8.66 | 5.04 | 1.7 | 1.83 |  | 5.26 | TGI [6]: 2.86 µM |
| C/C=C1\NC(=O)[C@H](Cc2ccccc2)NC(=O)[C@@H](C(C)C)NC(=O)[C@@H]([C@H](C)CC)NC(=O)[C@H](NC(=O)[C@H](NC(=O)[C@H](CCCNC(=O)C[C@](OC)(c2ccccc2)C(F)(F)F)NC(=O)[C@H]2CCCN2C(=O)[C@H](NC(=O)[C@@H](NC(=O)[C@@H](NC(=O)[C@H](NC(=O)CCCC(C)C)C(C)C)[C@@H](C)O)C(C)C)C(C)C)[C@H](C)CC)[C@H](C)OC(=O)[C@H](C(C)C)NC1=O | 0.442 | 0.119 | 0.842 | 1.04 | 1.55 | 1.55 | 1.55 | 0.344 | 0.479 | 1.11 | 1.69 | 1.69 | 0.85 | 0.0927 | 0.0914 | 0.0909 | 0.812 | 1.01 | 0.148 | 0.311 | GI50 [1]: 0.313 µM; GI50 ([1]; read-out: GI50): 0.245 µM; GI50 [3]: 0.537 µM; TGI [3]: 0.842 µM; TGI [4]: 1.04 µM; GI50 [4]: 1.04 µM; GI50 [6]: 0.397 µM; GI50 [8]: 0.554 µM; TGI [8]: 0.615 µM; GI50 [10]: 0.0958 µM; GI50 ([10]; read-out: GI50): 0.0918 µM; CC50 [10]: 0.158 µM; GI50 [11]: 0.812 µM; GI50 ([11]; read-out: GI50): 0.886 µM; TGI [12]: 1.01 µM; GI50 [12]: 1.01 µM; TGI [13]: 0.147 µM |
| C/C=C1\NC(=O)[C@H](Cc2ccccc2)NC(=O)[C@@H](C(C)C)NC(=O)[C@@H]([C@H](C)CC)NC(=O)[C@H](NC(=O)[C@H](NC(=O)[C@H](CCCN)NC(=O)[C@H]2CCCN2C(=O)[C@H](NC(=O)[C@@H](NC(=O)[C@@H](NC(=O)[C@H](N)C(C)C)[C@@H](C)O)C(C)C)C(C)C)[C@H](C)CC)[C@H](C)OC(=O)[C@H](C(C)C)NC1=O | 1.5 | 5.47 | 1.74 | 4.14 | 5.49 | 5.39 | 3.06 | 4.01 | 1.26 |  |  | 4.61 | 1.99 | 9.46 | 9.36 | 5.45 | 1.84 | 1.98 |  | 5.68 | TGI [6]: 3.1 µM |
